A word on the IC50: it is the concentration that gives 50% inhibition. Lower therefore signals greater potency in that assay. One may read the EC50 as the concentration at which the effect is half-maximal. Read a low EC50 as greater potency. What is called EC90 is the concentration needed for an effect of 90%. The term CC50 denotes the concentration giving 50% cytotoxicity. Read a high CC50 as better tolerance by the cells.

Structures are written as SMILES. A value given as a limit tells only on which side of the number the result lay.

The values that follow come from ChEMBL document CHEMBL1127374, “Synthesis and antiviral (HIV-1, HBV) activities of 5-halo-6-methoxy(or azido)-5,6-dihydro-3'-fluoro-3'-deoxythymidine diastereomers. Potential prodrugs to 3'-fluoro-3'-deoxythymidine” (J Med Chem, 1994).

Data set [1] relates to CCRF-CEM. The data set can be described thus: Tested for in vitro drug concentration which results in 50% survival of uninfected untreated control CEM cells. It counts as functional, cell-based. The settings on record: Homo sapiens. The essentials: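 Uninfected CEM T4 lymphocytes exposed to the test compound alongside the anti-HIV protection assay, with an AZT control run concurrently. IC50 is the concentration giving 50% survival relative to uninfected untreated control cells.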

Data set [2] in a line: Selectivity index is the ratio of IC50 value to that of EC50 value. The data set is classed as functional. The essentials: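 CEM T4 lymphocytes infected with small amounts of HIV-1, with a full replication cycle needed for cell killing. EC50 is the concentration giving 50% survival of infected cells relative to uninfected untreated controls. IC50 is the concentration giving 50% survival of uninfected untreated CEM cells. SI = IC50/EC50. An AZT-treated control was run alongside.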

The subject of data set [3] is CCRF-CEM. The data set can be described thus: Tested for in vitro drug concentration which produces 50% survival of HIV-1 infected CEM cells relative to uninfected untreated controls. The data set is classed as functional, cell-based. The settings on record: Homo sapiens. The procedure, abridged: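 CEM T4 lymphocytes infected with small amounts of HIV-1, so that a complete replication cycle is needed for cell killing. Protection from cytolysis measured. EC50 is the concentration giving 50% survival of infected cells relative to uninfected untreated controls. AZT-treated positive control run at the same time under identical conditions.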

Data set [4] is described as follows: Tested for in vitro percent of 3'-fluoro-3'-deoxythymidine(FLT) formed upon incubation with glutathione. It counts as ADME. The procedure, abridged: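 Test compound incubated with reduced glutathione at a 1:2 molar ratio in phosphate buffer, pH 7.4, 37 °C, 30 min. UV detection at 230 nm for the 5,6-dihydro compound and 265 nm for FLT.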
Data set [5] in a line: (§1) Compound was tested in vitro against extracellular DNA hepatitis B virus of human liver cells. The data set is classed as functional. The essentials:
(§2)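 HBV-producing human liver 2.2.15 cells grown to confluence, then dosed daily for 9 continuous days with daily medium change. Medium collected at days 0, 3, 6 and 9 for extracellular virion HBV DNA. Cells lysed 24 h after day 9 for intracellular HBV genomic forms (replication). EC50 and EC90 derived from HBV DNA levels.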

Data set [6] in a line: Selectivity index is the ratio of CC50 to that of EC50 (anti-hepatitis B virus activity in intracellular DNA). It counts as functional. The essentials:
(§3)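 Selectivity index calculated as CC50 (neutral red uptake, 2.2.15 cells, 9-day daily dosing) divided by EC50 from HBV DNA (extracellular virion DNA in line 3, intracellular DNA in line 4).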

A short description of data set [7]: Selectivity index is the ratio of CC50 to that of EC50 (anti-hepatitis B virus activity in extracellular DNA). It counts as functional. The procedure, abridged:
as §3

A short description of data set [8]: (§4) Compound was tested in vitro against intracellular DNA hepatitis B virus of human liver cells. The data set is classed as functional, cell-based. The procedure, abridged:
as §2

Data set [9] can be described thus: as §1. It counts as functional. The procedure, abridged: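 2.2.15 cells (chronically HBV-producing human liver line) grown to confluence, then dosed daily for 9 continuous days with medium changed daily. Extracellular virion HBV DNA in medium sampled at days 0, 3, 6 and 9 and quantified; intracellular HBV genomic forms analysed from cells lysed 24 h after day 9.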
The source holds these as a separate data set.

Data set [10] in a line: Tested for in vitro cytotoxic concentration against hepatitis B irus replication in chronically HBV-producing human liver cells. It counts as functional. The procedure, abridged:
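Confluent 2.2.15 cells dosed daily for 9 days as in the anti-HBV assay. Four concentrations in 3–10-fold steps, triplicate cultures, untreated controls on each plate, cell-free wells to correct for light scattering. Neutral red uptake read at 510 nm 24 h after day 9, relative to untreated cells. CC50 taken as the 50% cytotoxic concentration.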

Data set [11] in a line: as §4. It counts as functional. The procedure, abridged:
as §2

The next data set relates to MT4. The experiment in a line: Tested for in vitro cytopathic effect of HIV for MT-4 cells. The settings on record: Homo sapiens. It counts as functional, cell-based. (In general: Damage to the host cells serves as the signal in cytopathic effect assays.)

`CO[C@H]1N(C2CC(F)C(CO)O2)C(=O)NC(=O)[C@]1(C)Cl` (some centres undefined) registered an IC50 in the data set with CCRF-CEM [1] of over 800 µM. Moreover, in data set [2], the Selectivity index is over 144. In the data set on CCRF-CEM [3], this molecule came in with an EC50 of 5550 nM. The same molecule showed an FLT in data set [4] of 0%.
In the case of `Nc1ccn([C@H]2CC[C@@H](CO)O2)c(=O)n1` [ZALCITABINE], the values for the EC90 in data set [5] and in [11] were 8.1 µM and 12 µM, respectively. Also, the results for the Selectivity index in data set [6] and in [7] were 18 and 27, respectively. The EC50 in data set [8] was 2.1 µM; in data set [9], 1.3 µM. The molecule also showed a CC50 in data set [10] of 219 µM.
Molecule `CO[C@H]1N(C2CC(F)C(CO)O2)C(=O)NC(=O)[C@@]1(C)Cl` (some centres undefined) had an IC50 with CCRF-CEM [1] of over 800 µM. In data set [2], the Selectivity index was over 21. The molecule further registered an EC50 in the data set with CCRF-CEM [3] of 37900 nM. The same molecule registered an FLT in data set [4] of 0%.
For `CO[C@@H]1N(C2CC(F)C(CO)O2)C(=O)NC(=O)[C@@]1(C)I` (some centres undefined), in that order: 12.2 µM, 3250, 3.75 nM and 90%.
For the molecule `CC1(Br)C(=O)NC(=O)N([C@H]2C[C@H](F)[C@@H](CO)O2)C1N=[N+]=[N-]` (mixture of isomers), inhibition with CCRF-CEM [1] was half-maximal at 100 µM (IC50). Besides, the EC90 in data set [5] is 42 µM; in data set [11], 57 µM. Moreover, the results for the Selectivity index in data set [6], in data set [7] and in [2] were 3.1, 4.2 and 7140, respectively. In addition, the EC50 in data set [8] came out at 13 µM; in the data set on CCRF-CEM [3] it was 14.5 nM. The CC50 in data set [10] worked out at 176 µM. For the same molecule, the FLT in data set [4] amounted to 95%.
In the case of `CO[C@H]1N(C2CC(F)C(CO)O2)C(=O)NC(=O)[C@]1(C)Br` (some centres undefined), half-maximal inhibition in the data set on CCRF-CEM [1] (IC50) was put at 1.72 µM. Moreover, the figures for the EC90 in data set [5] and in data set [11] were 36 µM and 42 µM, respectively. For the same molecule, the Selectivity index in [6] was 18; in data set [7], 21; in [2], 328. Further, the values for the EC50 (in data set [8]; in [9]; with CCRF-CEM [3]) were 13 µM, 6 µM and 5.25 nM, respectively. In [10], the CC50 was 765 µM. The same molecule gave an FLT in data set [4] of 10%.
Regarding `CO[C@@H]1N(C2CC(F)C(CO)O2)C(=O)NC(=O)[C@@]1(C)Br` (some centres undefined), the midpoint of inhibition in the data set with CCRF-CEM [1], the IC50, lay at 9.72 µM. Moreover, the EC90 stood at 67 µM in [5] and 118 µM in data set [11]. Besides, the results for the Selectivity index in [6], in data set [7] and in data set [2] were 8.8, 16 and 2990, respectively. Further, the 50% effective concentration (EC50) in data set [8] was 26 µM; in data set [9], 21 µM; in the data set with CCRF-CEM [3], 3.25 nM. In addition, the midpoint of cytotoxicity in [10], the CC50, lay at 1040 µM. In data set [4], the FLT is given as 10%.
In the data set on CCRF-CEM [1], `Cc1cn([C@H]2C[C@H](N=[N+]=[N-])[C@@H](CO)O2)c(=O)[nH]c1=O` [ZIDOVUDINE] showed an IC50 of 500 µM. In addition, the results for the EC50 in the data set with MT4 and with CCRF-CEM [3] were 4 nM and 3 nM, respectively. In [2], the Selectivity index amounted to 167000.
Regarding `CO[C@H]1N(C2CC(F)C(CO)O2)C(=O)NC(=O)[C@]1(C)I` (some centres undefined), in the data set on CCRF-CEM [1], the IC50 was 57.3 µM. Also, in data set [2], the Selectivity index worked out at 1. Moreover, the EC50 with CCRF-CEM [3] was 50000 nM. Further, the FLT in [4] is 50%.
